Consider three compounds from ChEMBL document CHEMBL1128525, “The role of water molecules in the structure-based design of (5-hydroxynorvaline)-2-cyclosporin: synthesis, biological activity, and crystallographic analysis with cyclophilin A” (J Med Chem, 1995).

The target of assay [1] is T1, Peptidyl-prolyl cis-trans isomerase A (Homo sapiens, UniProt P62937). In words: In vitro binding affinity against cyclophilin A by ELISA.
Assay [2] has as its target T1, Peptidyl-prolyl cis-trans isomerase A. In words: In vitro binding affinity against cyclophilin A by rotamase assay.
The species named for the next assay is Mus musculus. In words: The compound was evaluated in vitro for the immunosuppressive activity in mouse mixed lymphocyte reaction (MLR_M). Format: functional. Summed up:
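Cellular immunosuppression read in the mouse mixed lymphocyte reaction or the interleukin-2 reporter gene assay. The IC50 in nM is the mean of three independent experiments.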

T1 sequence (P62937 whole entry): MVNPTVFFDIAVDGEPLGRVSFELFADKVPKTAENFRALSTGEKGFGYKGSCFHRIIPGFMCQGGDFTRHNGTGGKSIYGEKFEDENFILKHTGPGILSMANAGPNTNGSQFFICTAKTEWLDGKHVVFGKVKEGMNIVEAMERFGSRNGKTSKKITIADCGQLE

As for `C/C=C/C[C@@H](C)[C@@H](O)[C@@H]1C(=O)N[C@H](CCC)C(=O)N(C)[C@@H](CO)C(=O)N(C)[C@H](CC(C)C)C(=O)N[C@H](C(C)C)C(=O)N(C)[C@H](CC(C)C)C(=O)N[C@H](C)C(=O)N[C@@H](C)C(=O)N(C)[C@H](CC(C)C)C(=O)N(C)[C@H](CC(C)C)C(=O)N(C)[C@H](C(C)C)C(=O)N1C`, the IC50 is 0.093 µM in assay [1], 0.048 µM in assay [2] and 0.056 µM in the assay listed under Mus musculus.
Take `C/C=C/C[C@@H](C)[C@@H](O)[C@@H]1C(=O)N[C@H](CCCO)C(=O)N(C)CC(=O)N(C)[C@H](CC(C)C)C(=O)N[C@H](C(C)C)C(=O)N(C)[C@H](CC(C)C)C(=O)N[C@H](C)C(=O)N[C@@H](C)C(=O)N(C)[C@H](CC(C)C)C(=O)N(C)[C@H](CC(C)C)C(=O)N(C)[C@H](C(C)C)C(=O)N1C`: the IC50 in assay [1] stood at 0.45 µM; in assay [2] it was 0.256 µM; in the assay filed under Mus musculus, 0.14 µM.
The matching figures for `C/C=C/C[C@@H](C)[C@@H](O)[C@H]1C(=O)N[C@@H](CCC)C(=O)N(C)CC(=O)N(C)[C@@H](CC(C)C)C(=O)N[C@@H](C(C)C)C(=O)N(C)[C@@H](CC(C)C)C(=O)N[C@@H](C)C(=O)N[C@H](C)C(=O)N(C)[C@@H](CC(C)C)C(=O)N(C)[C@@H](CC(C)C)C(=O)N(C)[C@@H](C(C)C)C(=O)N1C` [GECLOSPORIN]: 0.31 µM, 0.13 µM and 0.046 µM.

The IC50 is the point on the concentration scale where inhibition reaches its midpoint. Higher therefore signals a need for much substance.
